Experimental data from ChEMBL document CHEMBL1149642, “Molecular design of anti-MRSA agents based on the anacardic acid scaffold” (2007).
In brackets after ≈: the same amount, converted by molar mass. Activity calls are given as the source filed them. The rule behind the calls is not given here.

Columns and labels:
Staphylococcus aureus = experiment: Antibacterial activity against methicillin-resistant Staphylococcus aureus ATCC 33592 by broth dilution method; type: functional
Outline: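 Two-fold serial broth dilution in NYG broth (0.8% nutrient broth, 0.5% yeast extract, 0.1% glucose). Compound dilutions made in DMF and added 1:100 to broth. Inoculum was an overnight culture added at 1:100. Incubated at 37 °C for 48 h. MIC taken as the lowest concentration with no visible growth. Top concentration tested was 200 (solubility limit).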

Escherichia coli = experiment: Antibacterial activity against Escherichia coli ATCC 9637; type: functional, organism-based
Outline: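 Two-fold serial broth dilution in NYG broth (0.8% nutrient broth, 0.5% yeast extract, 0.1% glucose); compound dilutions in DMF, 30 µL added to 3 mL broth, inoculated with 30 µL overnight culture; 37 °C, 48 h; MIC = lowest concentration with no visible growth; top concentration 200 µg/mL (solubility-limited).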

SMILES | MIC (Staphylococcus aureus) [mg/L] | Activity (Escherichia coli) | Activity (Staphylococcus aureus)
O=C(O)c1c(O)cccc1CCc1cc(O)ccc1O | 100 (≈ 365 µM) | inactive | –
O=C(O)c1c(O)cccc1CC1CCCC1 | 100 (≈ 454 µM) | inactive | –
CC(C)CCCC(C)CCCc1cccc(O)c1C(=O)O (configuration not stated) | 0.39 (≈ 1.33 µM) | inactive | –
O=C(O)c1c(O)cccc1CCC1CCCCC1 | 12.5 (≈ 50.3 µM) | inactive | –
CCCCC(C)Cc1cccc(O)c1C(=O)O (configuration not stated) | 50 (≈ 212 µM) | inactive | –
O=C(O)c1c(O)cccc1CC1CCCCC1 | 25 (≈ 107 µM) | inactive | –
CCCCCCCCCOC(=O)c1ccccc1O | – | – | inactive
C=CC/C=C\C/C=C\CCCCCCCc1cccc(OC(C)=O)c1C(=O)O | > 800 | inactive | –
O=C(O)c1c(O)cccc1CCc1cc(O)c(O)cc1O | > 200 | inactive | –
O=C(O)c1c(O)cccc1CC1CCCCCCC1 | 12.5 (≈ 47.6 µM) | inactive | –
O=C(O)c1c(O)cccc1CC1CCCCCCCCCCC1 | 0.39 (≈ 1.22 µM) | inactive | –
CCCCCC/C=C/CCCCCCCc1cccc(O)c1C(=O)O | 6.25 (≈ 18 µM) | inactive | –
O=C(O)c1c(O)cccc1CCc1ccc(O)cc1 | 50 (≈ 194 µM) | inactive | –
O=C(O)c1c(O)cccc1CCc1ccc(O)c(O)c1 | 100 (≈ 365 µM) | inactive | –
C=CC/C=C\C/C=C\CCCCCCCc1cccc(O)c1C(=O)OC | > 800 | inactive | –
O=C(O)c1c(O)cccc1CCCCc1ccccc1 | 25 (≈ 92.5 µM) | inactive | –
CCCCCC(CC)Cc1cccc(O)c1C(=O)O (configuration not stated) | 6.25 (≈ 23.6 µM) | inactive | –
O=C(O)c1c(O)cccc1CCc1ccc(O)cc1O | > 200 | inactive | –
O=C(O)c1c(O)cccc1CCc1ccccc1 | 100 (≈ 413 µM) | inactive | –
